KCNK3 inh: human KCNK3 channel inhibitors, primary screen, CHO cells, FluxOR thallium flux, B-score. 0.84% of 340,000 active. Potassium channel subfamily K member 3 (Homo sapiens), O14649. B-score at 10 µM. FluxOR fluorescence; hits give low values;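 active means B-score under library mean minus 4 SD, starting fluorescence ratio at most library mean plus 5 SD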;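 further: more negative B-score means stronger inhibition of thallium flux through KCNK3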
KCNK9 inh: KCNK9 potassium channel inhibitors, primary screen, HEK293 cells, thallium flux; Potassium channel subfamily K member 9 (Homo sapiens), Q9NPC2; FluxOR thallium flux fluorescence; hits give low values; B-score at 10 µM; 1.2% of 310,000 active; AID 488922, 2010;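 active means ratio B-score over 3 SD below the library mean, with starting fluorescence within 5 SD of its mean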;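 further: negative B-score means less thallium flux so channel inhibition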
KCNQ1 act: potentiators or activators of KCNQ1 channel, primary screen, cell-based, thallium flux, high-throughput; B-score at 10 µM; AID 2648, 2010; CHO-K1 KCNQ1, thallium flux FluxOR fluorescence; hits give high values; 0.35% of 310,000 active;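 active means fluorescence ratio B-score, a plate-corrected score, at least three library SD, with initial intensity B-score within 5 SD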
Target sequence (P51787 whole entry, looked up): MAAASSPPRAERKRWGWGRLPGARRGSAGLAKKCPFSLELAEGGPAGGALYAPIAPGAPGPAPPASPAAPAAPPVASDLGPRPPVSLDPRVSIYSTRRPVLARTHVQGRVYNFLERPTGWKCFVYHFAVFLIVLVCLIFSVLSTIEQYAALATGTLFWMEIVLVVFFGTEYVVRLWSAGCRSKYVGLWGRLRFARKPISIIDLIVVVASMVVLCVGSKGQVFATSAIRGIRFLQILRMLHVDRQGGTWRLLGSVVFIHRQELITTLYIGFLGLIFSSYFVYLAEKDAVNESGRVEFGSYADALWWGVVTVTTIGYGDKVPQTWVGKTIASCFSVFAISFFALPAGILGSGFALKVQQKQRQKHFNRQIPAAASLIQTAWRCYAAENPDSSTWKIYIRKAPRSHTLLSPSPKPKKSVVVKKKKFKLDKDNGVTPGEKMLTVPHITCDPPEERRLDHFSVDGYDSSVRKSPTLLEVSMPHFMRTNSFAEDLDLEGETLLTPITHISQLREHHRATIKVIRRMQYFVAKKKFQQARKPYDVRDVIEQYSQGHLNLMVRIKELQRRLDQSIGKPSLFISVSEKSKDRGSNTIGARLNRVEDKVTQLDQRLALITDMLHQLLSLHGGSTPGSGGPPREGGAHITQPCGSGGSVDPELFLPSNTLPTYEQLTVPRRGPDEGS
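System: Stable KCNQ1 CHO-K1 line | Incubation: 90 min dye loading and 20 min compound exposure, both at room temperature | Measure: Ratio B score | Medium: Assay buffer for compound exposure, DMSO matched across wells | Compound dosing: Single-concentration screen | Probe or stimulus: K+/Tl+ depolarizing stimulus | Measured by: Kinetic FluxOR fluorescence, 10 s baseline plus 110 s post-stimulus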
hERG protect: hERG rescue from dofetilide block, primary screen, cell-based, CHO-hERG, FluxOR thallium flux, dofetilide IC70. Voltage-gated inwardly rectifying potassium channel KCNH2 (Homo sapiens), Q12809. dofetilide IC70 present. activation (rescue from dofetilide block), less the hit threshold, % at 10 µM. 0.51% of 310,000 active. AID 1511, 2009;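 active means activation above the mean of controls blocked by dofetilide plus 5 SD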;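 further: thallium influx through hERG after potassium depolarization seen as dye fluorescence rise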
KCNQ1 block: inhibitors of human KCNQ1 channel, primary screen, cell-based, thallium flux, high-throughput; Potassium voltage-gated channel subfamily KQT member 1 (Homo sapiens), P51787; CHO-K1 KCNQ1, FluxOR thallium flux fluorescence; hits give high values; B-score at 10 µM; 1.3% of 310,000 active; AID 2642, 2010;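 active means compounds whose thallium flux B-score, printed positive for inhibition, exceeds three library SD while starting fluorescence stays within three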;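 further: channel opened by potassium depolarization with thallium stimulus after 20 min compound exposure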
A number is an active result; - = inactive; . = not tested or not shown. An excerpt weighted towards active compounds, which were near 3.1% of everything screened.

SMILES	KCNK3 inh	KCNK9 inh	KCNQ1 act	hERG protect	KCNQ1 block
COc1ccc(Cl)cc1NC(=O)CN(C)C(=O)c1cc2c(s1)CCCC2	-	.	.	.	.
CN(CCO)c1ccc(-c2n[nH]c(=O)c3ccccc23)cc1[N+](=O)[O-]	-	-	-	-	-
COCCN(C(=S)Nc1cccc(C)c1)C(C)c1cccs1 (stereo unspecified)	-	-	-	-	-
CCNc1ccc(Br)cc(C(=O)/C=C/c2c(Cl)cccc2Cl)c1=O	-9	-	-	-	6
N#Cc1ccc(OCc2cccc(S(=O)(=O)N3CCOCC3)c2)cc1	-	-	-	-	-
COc1ccc(CCC(C)Nc2cccc(F)c2)cc1 (stereo unspecified)	-	-6.6	-	-	-
CC1=CSC2=NS(=O)(=O)CCN12	-	-	-	-	-
O=C(CSc1nnc(COc2ccc(Cl)cc2)o1)Nc1ccc(N2CCOCC2)cc1	-	.	.	.	.
O=C(Nc1ccccc1)OCCCCCOC(=O)Nc1ccccc1	-	-	-	7.7	-
Cc1ccc(S(=O)(=O)N(C)C)cc1NC(=O)COC(=O)/C(=C/c1ccc(F)cc1)c1cccs1	-	-7.3	-	-	-
N#C/C(=C\c1ccc(N2CCOCC2)o1)C(=O)Nc1ccc(O)cc1	-	-	-	-	7
CCCCNc1c(-c2ccc(SC(C)CC)c(OC)c2)nc2ccc(C)cn12 (stereo unspecified)	-	-	-	-	8
CCC/C=C(\CCC)C(NC(=O)c1ccc(C(=O)OC)cc1)c1ccc(C(=O)OC)cc1 (stereo unspecified)	.	-	-	-	6
Cc1ccc(-n2c(=O)c3sccc3n(CC(=O)N3CCCC3)c2=O)cc1	-	-	-	-	-
CCOC(=O)CN1NC2(CCC(C(C)(C)C)CC2)NC1=S (stereo unspecified)	-	-	-	8.7	-
CCC(C)NC(=O)c1ccc(CNS(=O)(=O)c2ccc3c(c2)C(C)(C)C(=O)N3C)cc1 (stereo unspecified)	-	-	-	-	-
CN(c1ccc(F)cc1)S(=O)(=O)c1ccc(Cl)c(C(=O)Nc2ccc3c(c2)CCC3)c1	-	-6.9	-	-	-
CC(=O)N(C)C1=C(O)c2ccccc2C(=O)C1=O	-	-	-	-	-
CCc1ccc(NC(=O)C(=O)NNC(=O)c2ccc(OC)cc2)cc1	-	-	77	36	-
O=C(CSc1nc(C(F)(F)F)cc(=O)[nH]1)N1CCC(Cc2ccccc2)CC1	-	-	-	-	6
O=C(c1ccccc1)c1ccc2nc(N3CCN(C(=O)c4ccco4)CC3)c3nncn3c2c1	-	-	-	-	-
Cc1ccccc1-c1nnn(Cc2cccc(S(=O)(=O)N3CCOCC3)c2)n1	-9	.	.	.	.
N=C1/C(=C\c2ccc(-c3cccc(Cl)c3)o2)C(=O)N=C2SC=C(c3ccccc3)N12	-	-	8	-	-
Cn1c(=O)c2c(SCC(=O)NC3CCCC3)nc(CC(C)(C)C)nc2n(C)c1=O	-	-	-	-	-
CCC(C)Sc1cccc(-c2nc3ccc(C)cn3c2NCc2ccccc2)c1 (stereo unspecified)	-	-	-	-	7
SMILES	KCNK3 inh	KCNK9 inh	KCNQ1 act	hERG protect	KCNQ1 block
Cc1cc([N+](=O)[O-])ccc1-c1ccc(C2Nc3ccccc3C(=O)N2O)o1 (stereo unspecified)	-	-	13	-	-
CCN(C(=O)COc1ccc(N(C)S(=O)(=O)c2ccc(NC(C)=O)cc2)cc1)C1CCCCC1	-8.7	.	.	.	.
O=C(O/N=C1\CCCCC1c1ccc([N+](=O)[O-])cc1[N+](=O)[O-])c1c(F)cccc1F (stereo unspecified)	-	-	-	-	-
CC(=O)NC12CC3CC(C1)CC(C(=O)N(C)CC(=O)Nc1cccc(F)c1)(C3)C2	-	.	.	.	.
CC(C)=CCC/C(C)=C/COc1c2occc2cc2ccc(=O)oc12	-9.8	.	.	.	.
CC(C)c1ccc(NC(=O)C(c2ccccc2)N(Cc2ccco2)C(=O)CC2NC(=O)NC2=O)cc1 (stereo unspecified)	-	-	-	-	8
COCCCNC(=O)C[C@H]1C[C@H](C(=O)N2CCCCC2)[C@@]2(C)c3[nH]c4cc(-c5ccco5)ccc4c3CCN2C1=O	-	.	.	.	.
CCOc1ccccc1NC(=O)c1cccc(S(=O)(=O)N(Cc2ccccc2)c2ccccc2OC)c1	-	-6.86	-	-	-
COc1ccc(-c2cc(C(F)(F)F)nc(S(C)(=O)=O)n2)cc1	-	-	-	-	6
CCCCN(C)CC(O)Cn1cc(/C=C/C(=O)c2cccs2)c2ccccc21 (stereo unspecified)	-	-	-	-	8
Cc1ccc(OCC(=O)NNC(=S)NC(=O)c2ccc(Br)o2)c(C)c1	-	-	69	-	-
CCCCC(=O)Nc1ccc(NCc2ccc(C)s2)cc1	-	-	-	8.6	-
Cc1ccc(NC(=O)CC(O)(C(F)(F)F)C(F)(F)F)cc1	-	-	-	-	7
Cc1cc(Br)ccc1OCC(=O)NNC(=O)C(=O)Nc1ccccc1	-	-	92	51	-
Cc1cn2c(nc1=O)OC1C(O)C(COC(=O)c3ccccc3)OC12 (stereo unspecified)	-	-	-	5.0	-
CC(C)(C)c1ccc(OCCC(=O)Nc2cccc(S(=O)(=O)NC3=NCCCCC3)c2)cc1	-	.	.	.	.
O=C(NC1CCCCCC1)c1ccc([N+](=O)[O-])s1	-	.	.	.	.
O=C(CCSCc1cccc(Cl)c1)NCCc1ccc(Cl)cc1	-	-	-	-	-
COc1ccc(-n2cc(-c3ccc(C)cc3)[n+]3c2SCC3)cc1	-	-	-	-	7
CC(C)C[C@@H](C(=O)O)N(Cc1cccc(CN([C@@H](CC(C)C)C(=O)O)S(C)(=O)=O)c1)S(C)(=O)=O	-	-	-	4.7	-
COc1cc(/C=C2/C(=O)NN(c3ccccc3)C2=O)cc(Br)c1O	-	-	-	6.8	-
CCCOc1ccc(C(=O)NNC(=S)NC(=O)c2cc(-c3ccccc3)nc3ccccc23)cc1	-	-	19	-	-
CC1=CC(C)(C)NC(=S)N1c1ccc(C)c(C)c1	-	-	-	-	-
CNC(=O)NC(=O)C(NC1CCCc2ccccc21)c1ccccc1 (stereo unspecified)	-	-	-	-	-
C[C@@H]1CN([C@@H](C)CO)C(=O)c2cccc(NC(=O)Nc3ccccc3)c2O[C@H]1CN(C)C(=O)Nc1cccc2ccccc12	-	.	.	.	.
Cc1cccc(NC(=O)C(C)Sc2nnc(-c3cccnc3)o2)c1 (stereo unspecified)	-	.	.	.	.
COc1cccc(OCCNC(=O)Nc2cc(F)c(F)cc2Cl)c1	-	-	-	6.1	-
Cc1cc(OC(C)C(=O)N2CCN(c3ccc(F)cc3)CC2)c2c(C)c(C)c(=O)oc2c1 (stereo unspecified)	-	-	-	-	-
Nc1ncnc2c1ncn2[C@@H]1O[C@H](CNCC#Cc2ccccc2)[C@@H](O)[C@H]1O	-	.	.	.	.
Cc1cc(C(=O)N2CCc3c([nH]c4ccccc34)C2c2cccc(Cl)c2)nn1C (stereo unspecified)	-	-7.4	-	-	-
